Data on 13 molecules can be found in article PMC3625064 (Molecular cell, 2012).

Entries after “also recorded” stand apart in the source; their conditions may differ. No end group written: not given here.

The labels stand for the following.
B1: NP.d1: PWWP domain, residues 1–150; GST-tagged (protein)
chain: MAAVSLRLGDLVWGKLGRYPPWPGKIVNPPKDLKKPRGKKCFFVKFFGTEDHAWIKVEQLKPYHAHKEEMIKINKGKRFQQAVDAVEEFLRRAKGKDQTSSHNSSDDKNRRNSSEERSRPNSGDEKRKLSLSEGKVKKNMGEGKKRVSSG
modifications: left off: GST, end not stated, kept
B2: NP.d2: truncation protein containing the linker region, residues 1–252; GST-tagged (protein)
chain: MAAVSLRLGDLVWGKLGRYPPWPGKIVNPPKDLKKPRGKKCFFVKFFGTEDHAWIKVEQLKPYHAHKEEMIKINKGKRFQQAVDAVEEFLRRAKGKDQTSSHNSSDDKNRRNSSEERSRPNSGDEKRKLSLSEGKVKKNMGEGKKRVSSGSSERGSKSPLKRAQEQSPRKRGRPPKDEKDLTIPESSTVKGMMAGPMAAFKWQPTASEPVKDADPHFHHFLLSQTEKPAVCYQAITKKLKICEEETGSTSIQ
modifications: left off: GST, end not stated, kept
B3: NP.d5: dehydrogenase domain, residues 262–553; GST-tagged (protein)
chain: SITPTDKKIGFLGLGLMGSGIVSNLLKMGHTVTVWNRTAEKCDLFIQEGARLGRTPAEVVSTCDITFACVSDPKAAKDLVLGPSGVLQGIRPGKCYVDMSTVDADTVTELAQVIVSRGGRFLEAPVSGNQQLSNDGMLVILAAGDRGLYEDCSSCFQAMGKTSFFLGEVGNAAKMMLIVNMVQGSFMATIAEGLTLAQVTGQSQQTLLDILNQGQLASIFLDQKCQNILQGNFKPDFYLKYIQKDLRLAIALGDAVNHPTPMAAAANEVYKRAKALDQSDNDMSAVYRAYIH
modifications: left off: GST, end not stated, kept
B4: NP.d9: deletion of amino acids 214–222 from NP.d3 (protein)
chain: SERGSKSPLKRAQEQSPRKRGRPPKDEKDLTIPESSTVKGMMAGPMAAFKWQPTASEPVKDASQTEKPAVCYQAITKKLKICEEETGSTSIQ
modifications: left off: GST, end not stated, kept
B5: NP.d6: deletion of the linker region (residues 152–252); GST-tagged (protein)
chain: MAAVSLRLGDLVWGKLGRYPPWPGKIVNPPKDLKKPRGKKCFFVKFFGTEDHAWIKVEQLKPYHAHKEEMIKINKGKRFQQAVDAVEEFLRRAKGKDQTSSHNSSDDKNRRNSSEERSRPNSGDEKRKLSLSEGKVKKNMGEGKKRVSSGSAADSTAVNGSITPTDKKIGFLGLGLMGSGIVSNLLKMGHTVTVWNRTAEKCDLFIQEGARLGRTPAEVVSTCDITFACVSDPKAAKDLVLGPSGVLQGIRPGKCYVDMSTVDADTVTELAQVIVSRGGRFLEAPVSGNQQLSNDGMLVILAAGDRGLYEDCSSCFQAMGKTSFFLGEVGNAAKMMLIVNMVQGSFMATIAEGLTLAQVTGQSQQTLLDILNQGQLASIFLDQKCQNILQGNFKPDFYLKYIQKDLRLAIALGDAVNHPTPMAAAANEVYKRAKALDQSDNDMSAVYRAYIH
modifications: left off: GST, end not stated, kept
B6: NP.d8: residues 188–252 (protein)
chain: TVKGMMAGPMAAFKWQPTASEPVKDADPHFHHFLLSQTEKPAVCYQAITKKLKICEEETGSTSIQ
modifications: left off: GST, end not stated, kept
B7: NP.d4: truncation protein containing the linker region, residues 152–553; GST-tagged (protein)
chain: SERGSKSPLKRAQEQSPRKRGRPPKDEKDLTIPESSTVKGMMAGPMAAFKWQPTASEPVKDADPHFHHFLLSQTEKPAVCYQAITKKLKICEEETGSTSIQAADSTAVNGSITPTDKKIGFLGLGLMGSGIVSNLLKMGHTVTVWNRTAEKCDLFIQEGARLGRTPAEVVSTCDITFACVSDPKAAKDLVLGPSGVLQGIRPGKCYVDMSTVDADTVTELAQVIVSRGGRFLEAPVSGNQQLSNDGMLVILAAGDRGLYEDCSSCFQAMGKTSFFLGEVGNAAKMMLIVNMVQGSFMATIAEGLTLAQVTGQSQQTLLDILNQGQLASIFLDQKCQNILQGNFKPDFYLKYIQKDLRLAIALGDAVNHPTPMAAAANEVYKRAKALDQSDNDMSAVYRAYIH
modifications: left off: GST, end not stated, kept
B8: GST-NP.d3 (NPAC residues 152–252, linker region) (domain or fragment, UniProt Q49A26 152-252, looked up)
chain: SERGSKSPLKRAQEQSPRKRGRPPKDEKDLTIPESSTVKGMMAGPMAAFKWQPTASEPVKDADPHFHHFLLSQTEKPAVCYQAITKKLKICEEETGSTSIQ
B9: GST-tagged wild-type NPAC (natural protein, UniProt Q49A26 1-553, looked up)
chain: MAAVSLRLGDLVWGKLGRYPPWPGKIVNPPKDLKKPRGKKCFFVKFFGTEDHAWIKVEQLKPYHAHKEEMIKINKGKRFQQAVDAVEEFLRRAKGKDQTSSHNSSDDKNRRNSSEERSRPNSGDEKRKLSLSEGKVKKNMGEGKKRVSSGSSERGSKSPLKRAQEQSPRKRGRPPKDEKDLTIPESSTVKGMMAGPMAAFKWQPTASEPVKDADPHFHHFLLSQTEKPAVCYQAITKKLKICEEETGSTSIQAADSTAVNGSITPTDKKIGFLGLGLMGSGIVSNLLKMGHTVTVWNRTAEKCDLFIQEGARLGRTPAEVVSTCDITFACVSDPKAAKDLVLGPSGVLQGIRPGKCYVDMSTVDADTVTELAQVIVSRGGRFLEAPVSGNQQLSNDGMLVILAAGDRGLYEDCSSCFQAMGKTSFFLGEVGNAAKMMLIVNMVQGSFMATIAEGLTLAQVTGQSQQTLLDILNQGQLASIFLDQKCQNILQGNFKPDFYLKYIQKDLRLAIALGDAVNHPTPMAAAANEVYKRAKALDQSDNDMSAVYRAYIH
B10: GST-NP.d2 (NPAC residues 1–252) (domain or fragment, UniProt Q49A26 1-252, looked up)
chain: MAAVSLRLGDLVWGKLGRYPPWPGKIVNPPKDLKKPRGKKCFFVKFFGTEDHAWIKVEQLKPYHAHKEEMIKINKGKRFQQAVDAVEEFLRRAKGKDQTSSHNSSDDKNRRNSSEERSRPNSGDEKRKLSLSEGKVKKNMGEGKKRVSSGSSERGSKSPLKRAQEQSPRKRGRPPKDEKDLTIPESSTVKGMMAGPMAAFKWQPTASEPVKDADPHFHHFLLSQTEKPAVCYQAITKKLKICEEETGSTSIQ
B11: GST-NP.d8 (NPAC residues 188–252) (domain or fragment, UniProt Q49A26 188-252, looked up)
chain: TVKGMMAGPMAAFKWQPTASEPVKDADPHFHHFLLSQTEKPAVCYQAITKKLKICEEETGSTSIQ
B12: GST-NP.d4 (NPAC residues 152–553) (domain or fragment, UniProt Q49A26 152-553, looked up)
chain: SERGSKSPLKRAQEQSPRKRGRPPKDEKDLTIPESSTVKGMMAGPMAAFKWQPTASEPVKDADPHFHHFLLSQTEKPAVCYQAITKKLKICEEETGSTSIQAADSTAVNGSITPTDKKIGFLGLGLMGSGIVSNLLKMGHTVTVWNRTAEKCDLFIQEGARLGRTPAEVVSTCDITFACVSDPKAAKDLVLGPSGVLQGIRPGKCYVDMSTVDADTVTELAQVIVSRGGRFLEAPVSGNQQLSNDGMLVILAAGDRGLYEDCSSCFQAMGKTSFFLGEVGNAAKMMLIVNMVQGSFMATIAEGLTLAQVTGQSQQTLLDILNQGQLASIFLDQKCQNILQGNFKPDFYLKYIQKDLRLAIALGDAVNHPTPMAAAANEVYKRAKALDQSDNDMSAVYRAYIH

One assay concerns the target T1, LSD2 (Homo sapiens, UniProt Q8NB78).
T1 sequence (Q8NB78 1-822): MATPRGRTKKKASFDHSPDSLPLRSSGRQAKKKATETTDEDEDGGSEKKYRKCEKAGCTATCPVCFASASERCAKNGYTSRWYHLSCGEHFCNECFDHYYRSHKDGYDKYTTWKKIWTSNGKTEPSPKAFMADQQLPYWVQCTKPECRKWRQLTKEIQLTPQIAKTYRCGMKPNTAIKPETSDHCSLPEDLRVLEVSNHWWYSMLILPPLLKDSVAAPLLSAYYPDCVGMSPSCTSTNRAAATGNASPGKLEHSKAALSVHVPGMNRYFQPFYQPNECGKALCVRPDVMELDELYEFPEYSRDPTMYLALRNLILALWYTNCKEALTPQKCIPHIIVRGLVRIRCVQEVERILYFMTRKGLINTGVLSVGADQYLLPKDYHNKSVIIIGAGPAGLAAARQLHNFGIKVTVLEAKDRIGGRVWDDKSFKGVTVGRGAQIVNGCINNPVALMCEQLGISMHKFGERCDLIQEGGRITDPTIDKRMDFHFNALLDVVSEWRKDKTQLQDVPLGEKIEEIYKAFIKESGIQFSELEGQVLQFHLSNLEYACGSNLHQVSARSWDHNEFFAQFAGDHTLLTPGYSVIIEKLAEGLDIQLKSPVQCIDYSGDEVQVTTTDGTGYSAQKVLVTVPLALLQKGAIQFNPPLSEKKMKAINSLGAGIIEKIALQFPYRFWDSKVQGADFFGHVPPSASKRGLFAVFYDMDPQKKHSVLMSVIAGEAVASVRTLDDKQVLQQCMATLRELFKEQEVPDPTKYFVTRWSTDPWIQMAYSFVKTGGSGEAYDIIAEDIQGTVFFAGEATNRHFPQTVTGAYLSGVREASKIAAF
The assay can be described thus: GST pull-down of His-LSD2. Format: binding. As to conditions: GST pull-down of purified His-LSD2; SDS-PAGE, Coomassie blue staining. The method, boiled down: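 GST and GST-tagged wild-type or mutant NPAC proteins (linker-region and binding-site mutants) were used to pull down purified His-LSD2. His-LSD2 in input and bound fractions was resolved by SDS-PAGE and stained with Coomassie blue.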
On to “NP.d7: residues 152–186, containing the AT-hook motif (SERGSKSPLKRAQEQSPRKRGRPPKDEKDLTIPES; also: GST fusion, end not given here)”, for which the “LSD2 binding / interaction” value was “but not NP.d7 (residues 152–186, containing the AT-hook motif, lane 4), was sufficient for LSD2 interaction”.
On the same count and under the same terms, the entry for B1 is “Neither the PWWP domain (NP.d1) nor the dehydrogenase domain (NP.d5) interacted with LSD2”.
As to B2, the “LSD2 binding / interaction” value is “capable of directly interacting with LSD2; also recorded: did not adversely affect LSD2 binding”.
Still for that read-out and setting: for B3 the value was “Neither the PWWP domain (NP.d1) nor the dehydrogenase domain (NP.d5) interacted with LSD2”; for B4, “completely abolished LSD2 binding”; for B5, “abolished NPAC-LSD2 interaction”.
The same measure, in the same setting: the entry for B6 is “sufficient for LSD2 interaction”; for B7 it is “capable of directly interacting with LSD2; also recorded: did not adversely affect LSD2 binding”.

In the next assay the target is T2, recombinant hexa-His-tagged LSD2 (human, UniProt Q8NB78 1-822).
T2 sequence (looked up): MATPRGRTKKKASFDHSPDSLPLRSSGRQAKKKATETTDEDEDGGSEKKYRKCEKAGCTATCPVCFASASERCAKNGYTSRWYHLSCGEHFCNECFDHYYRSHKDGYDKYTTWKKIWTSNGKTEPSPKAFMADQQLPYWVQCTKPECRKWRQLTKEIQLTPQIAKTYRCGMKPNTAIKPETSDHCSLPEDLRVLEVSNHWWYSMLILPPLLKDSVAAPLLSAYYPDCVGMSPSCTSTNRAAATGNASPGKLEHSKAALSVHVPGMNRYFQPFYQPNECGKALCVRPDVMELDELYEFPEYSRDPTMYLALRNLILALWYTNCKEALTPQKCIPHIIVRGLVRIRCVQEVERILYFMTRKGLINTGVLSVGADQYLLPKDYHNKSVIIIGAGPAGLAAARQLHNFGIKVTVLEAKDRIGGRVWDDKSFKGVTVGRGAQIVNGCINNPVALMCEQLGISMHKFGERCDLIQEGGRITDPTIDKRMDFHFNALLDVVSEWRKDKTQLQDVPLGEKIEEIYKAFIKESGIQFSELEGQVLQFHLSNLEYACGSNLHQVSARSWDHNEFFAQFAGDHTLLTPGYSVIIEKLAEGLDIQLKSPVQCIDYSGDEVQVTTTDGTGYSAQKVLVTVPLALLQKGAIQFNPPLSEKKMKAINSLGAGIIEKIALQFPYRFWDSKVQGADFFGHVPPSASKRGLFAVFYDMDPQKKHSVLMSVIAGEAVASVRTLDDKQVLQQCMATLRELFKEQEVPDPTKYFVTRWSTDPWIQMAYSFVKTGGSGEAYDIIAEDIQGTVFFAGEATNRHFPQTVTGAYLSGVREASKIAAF
The assay is described as follows: pull-down.
Details: not given
With B8, the binding result is recorded as “binds”.
Take B9: the binding result is on record as “binds”.
Same read-out and setting: the entry for B10 is “binds”; for B11 it is “binds”; for B12 it is “binds”.
